From ChEMBL document CHEMBL3297737, “Discovery of the first potent and orally available agonist of the orphan G-protein-coupled receptor 52” (J Med Chem, 2014) come the findings set out here.

In data set [1] the target is T1, G-protein coupled receptor 52 (Homo sapiens, UniProt Q9Y2T5). The data set is described as follows: Agonist activity at human GPR52 expressed in CHO cells assessed as cAMP production after 30 mins by Alphascreen assay relative to N-(2-Hydroxyethyl)-3-{2-[3-(trifluoromethyl)benzyl]-1-benzofuran-4-yl}benzamide. It is filed as functional, cell-based. (Cyclic AMP is a second messenger, typically raised through Gs and lowered through Gi signalling.)
T1 sequence (Q9Y2T5 whole entry): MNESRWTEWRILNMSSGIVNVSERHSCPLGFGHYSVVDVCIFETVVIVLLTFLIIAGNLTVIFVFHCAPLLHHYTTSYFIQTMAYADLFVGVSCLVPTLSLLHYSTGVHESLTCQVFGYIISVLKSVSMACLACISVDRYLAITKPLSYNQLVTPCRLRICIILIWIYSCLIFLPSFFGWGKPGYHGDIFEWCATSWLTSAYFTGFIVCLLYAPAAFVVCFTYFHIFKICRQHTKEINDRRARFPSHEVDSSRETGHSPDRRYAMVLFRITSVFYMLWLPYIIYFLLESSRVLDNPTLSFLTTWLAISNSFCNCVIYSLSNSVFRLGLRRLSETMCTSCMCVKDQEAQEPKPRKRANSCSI

In data set [2] the target is T1, G-protein coupled receptor 52. Briefly: Agonist activity at human GPR52 expressed in CHO cells assessed as cAMP production after 30 mins by Alphascreen assay. It is filed as functional, cell-based.
For data set [3] the target is unchanged. Briefly: Agonist activity at GPR52 (unknown origin) relative to control.
Data set [4] shares this target. The data set is described as follows: Agonist activity at GPR52 (unknown origin).
Data set [5] is described as follows: Ratio of AUC from brain to plasma in mouse at 30 mg/kg, po. The note with it: read-out: Ratio AUC. It is filed as ADME, organism-based. Also noted: dose 30 mg/kg, route oral. In a few lines: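 Brain/plasma AUC ratio determined in mice after oral administration of 30 mg/kg.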
The target in data set [6] is D(2) dopamine receptor (Homo sapiens) (UniProt P14416). The data set is described as follows: Agonist activity at dopamine D2 receptor (unknown origin).
Chain of D(2) dopamine receptor (Homo sapiens) (P14416 whole entry): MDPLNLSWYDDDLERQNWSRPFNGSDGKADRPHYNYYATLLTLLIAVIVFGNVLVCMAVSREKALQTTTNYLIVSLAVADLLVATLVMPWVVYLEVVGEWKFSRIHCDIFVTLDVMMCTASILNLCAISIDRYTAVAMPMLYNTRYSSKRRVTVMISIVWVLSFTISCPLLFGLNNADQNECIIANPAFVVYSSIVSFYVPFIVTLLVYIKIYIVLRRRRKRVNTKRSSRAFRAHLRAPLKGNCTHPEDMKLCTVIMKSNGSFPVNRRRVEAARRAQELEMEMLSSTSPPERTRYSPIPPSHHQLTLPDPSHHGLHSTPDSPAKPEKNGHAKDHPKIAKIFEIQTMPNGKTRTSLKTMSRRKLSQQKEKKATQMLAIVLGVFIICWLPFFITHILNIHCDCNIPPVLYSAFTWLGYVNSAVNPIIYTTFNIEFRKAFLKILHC
Data set [7] relates to Mus musculus. The data set is described as follows: Toxicity in ICR mouse assessed as extrapyramidal side effects at 100 mg/kg, po after 1 to 2 hrs. The data set is classed as organism-based. Also noted: dose 100 mg/kg, route oral. The note with it: in vivo. Summed up:
(§1)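 Male ICR mice, 6–7 weeks old, dosed orally (10–100 mg/kg). Tested 1 and 2 h post-dose by placing forepaws on a steel bar, hind legs on the surface. Time holding immobile posture recorded, capped at 30 s. Three trials averaged per mouse. n = 6 per group. Williams test versus vehicle.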

The target in data set [8] is Glutamate [NMDA] receptor (Homo sapiens) (UniProt Q05586+Q12879+Q13224+O15399+O60391+Q14957+Q8TCU5). The data set is described as follows: Agonist activity at NMDA receptor (unknown origin).
Data set [9] has as its target D(1A) dopamine receptor (Homo sapiens) (UniProt P21728). Briefly: Agonist activity at human dopamine D1 receptor expressed in CHO cells. The data set is classed as cell-based. Summed up: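 cAMP production measured in CHO cells expressing human dopamine D1 receptor (DRD1). Mean ± SD, n = 4.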
The nature of data set [10]: AUC (0 to 8 hrs) in mouse at 1 mg/kg, po administered via cassette dosing. Also noted: time < 8 hr, dose 1 mg/kg, route oral. To be noted: plasma. The data set is classed as ADME, organism-based. Summed up:
(§2)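 Mouse cassette dosing at 0.1 mg/kg iv and 1 mg/kg po. Plasma Cmax, AUC0–8h and oral bioavailability determined.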

A short description of data set [11]: Cmax in mouse at 1 mg/kg, po administered via cassette dosing. The note with it: in vivo. It is filed as ADME, organism-based. Also noted: dose 1 mg/kg, route oral. Summed up:
as §2

The species named for data set [12] is Homo sapiens. The data set is described as follows: Agonist activity at 5HT2 receptor (unknown origin).
Data set [13] has as its system Mus musculus. The data set is described as follows: Antipsychotic activity against methamphetamine-induced hyperlocomotion in ICR mouse at 3 mg/kg, po administered 60 mins prior to methamphetamine challenge measured 150 mins post compound challenge. It is filed as functional, organism-based. On the set-up: dose 3 mg/kg. In a few lines: (§3)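 Male ICR mice, 7–8 weeks old, each in its own cage. Locomotor activity monitored. Compound given orally (1–30 mg/kg) after 60 min habituation. Methamphetamine 2 mg/kg sc injected 60 min later. Activity counts recorded for 150 min after compound dosing. n = 6–7 per group. Williams test versus vehicle + methamphetamine.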

For data set [14], the system named is Mus musculus. The data set is described as follows: Toxicity in ICR mouse assessed as cataleptogenic effect at 100 mg/kg, po after 1 to 2 hrs. It is filed as organism-based. The note with it: in vivo. On the set-up: dose 100 mg/kg, route oral. Summed up: as §1
The target in data set [15] is D(1A) dopamine receptor (Homo sapiens) (UniProt P21728). The data set is described as follows: Agonist activity at dopamine D1 receptor (unknown origin).
Chain of D(1A) dopamine receptor (Homo sapiens) (P21728 whole entry): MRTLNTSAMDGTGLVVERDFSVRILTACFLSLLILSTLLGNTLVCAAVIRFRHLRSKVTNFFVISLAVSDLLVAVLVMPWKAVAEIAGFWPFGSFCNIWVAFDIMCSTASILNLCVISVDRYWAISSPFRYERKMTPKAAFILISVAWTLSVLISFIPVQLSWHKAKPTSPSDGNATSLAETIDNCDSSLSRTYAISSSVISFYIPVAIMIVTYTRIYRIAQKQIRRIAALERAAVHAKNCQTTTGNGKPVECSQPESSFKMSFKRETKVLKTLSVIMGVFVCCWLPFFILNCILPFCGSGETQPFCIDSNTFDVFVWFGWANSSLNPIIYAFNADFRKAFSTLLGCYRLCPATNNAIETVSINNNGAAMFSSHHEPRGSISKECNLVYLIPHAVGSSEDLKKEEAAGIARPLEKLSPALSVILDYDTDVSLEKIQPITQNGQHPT
A short description of data set [16]: Oral bioavailability in mouse at 1 mg/kg administered via cassette dosing. The data set is classed as ADME, organism-based. The note with it: in vivo. In a few lines:
as §2

Data set [17] deals with Mus musculus. The data set is described as follows: Antipsychotic activity against methamphetamine-induced hyperlocomotion in po dosed ICR mouse administered 60 mins prior to methamphetamine challenge measured 150 mins post compound challenge. It is filed as functional, organism-based. Summed up:
as §3

The species named for data set [18] is Homo sapiens. Briefly: Agonist activity at AMPA receptor (unknown origin).
For data set [19], the target named is T1, G-protein coupled receptor 52. The data set is described as follows: Agonist activity at human GPR52 expressed in CHO cells assessed as cAMP production at 10 uM after 30 mins by Alphascreen assay. It is filed as functional, cell-based.

Calls of active or inactive are those of the source. The calls are words filed in the database; no cut-off is given here. A value given as a limit tells only on which side of the number the result lay.

The term Emax denotes the greatest response seen or fitted, relative to the assay's reference. The term EC50 denotes the concentration at which the effect is half-maximal. The term AUC(0-t) denotes the area under the concentration-time curve up to a stated or last time point. Read a low AUC(0-t) as less exposure. In general, Cmax refers to the highest concentration seen after dosing. One may read the bioavailability as the share of a dose that reaches the circulation, judged against a reference dose that is usually intravenous. Low values mean poor availability, high ones good availability.

Turning to `O=C(NCCO)c1cccc(-c2cccc3c2OC(Cc2cccc(C(F)(F)F)c2)C3)c1` (racemic), the Emax in data set [1] amounted to 56.1%. In [2], the EC50 is 0.209 µM.
Turning to `COCCNC(=O)c1cccc(-c2cccc3cc(Cc4cccc(C(F)(F)F)c4)sc23)c1`, the Emax in [1] was 85%. The EC50 in data set [2] was 0.0427 µM.
The compound `O=C(NCCO)c1cccc(-c2cccc(OCCc3cccc(C(F)(F)F)c3)n2)c1` had an Emax in data set [3] of 73.1%. Moreover, the EC50 in data set [4] was 0.646 µM.
Consider `O=C(NCCO)c1cccc(-c2cccc3oc(Cc4cccc(C(F)(F)F)c4)cc23)c1`, for which, in data set [1], the Emax is 85.7%. Moreover, the EC50 in [2] is 0.0282 µM.
`O=C(NCCO)c1cccc(-c2cccc(OCCc3cc(F)cc(Cl)c3)n2)c1` yielded an Emax in [3] of 79%. This compound also gave an EC50 in data set [4] of 0.347 µM.
Regarding `O=C(NCCO)c1cccc(-c2cccc3cc(Cc4cccc(C(F)(F)F)c4)oc23)c1`, the Emax in data set [1] was 74.8%. Besides, the EC50 in data set [2] is 0.0347 µM.
In the same order, the values of `O=C(NCCO)c1cccc(-c2cccc3cc(Cc4cccc(C(F)(F)F)c4)sc23)c1` are 79.6% and 0.0372 µM.
In the same order, the values of `O=C(NCCO)c1cccc(-c2cccc3sc(Cc4cccc(C(F)(F)F)c4)cc23)c1` are 68.6% and 0.038 µM.
For the compound `COCCNC(=O)c1cccc(-c2cccc3cc(Cc4cc(F)cc(Cl)c4)sc23)c1`, the Kp in data set [5] was found to be 0.94. Besides, the result in data set [6], in [8], in [9], in data set [12], in data set [15] and in data set [18] was inactive. Also, the Activity entry in [7] is “Non-toxic”; in data set [14] it was “Non-toxic”; in data set [17] it was “Dose-dependent effect”. Besides, in data set [10], the AUC(0-t) at 8 h is 0.614 µg·h/mL. In [11], this compound had a Cmax of 0.108 µg/mL. Moreover, in [1], the Emax was 79.8%. The result in data set [13] was Active. Moreover, the bioavailability in data set [16] came to 73%. In addition, the EC50 in data set [2] was 0.0295 µM.
`Cc1c(Cc2cccc(C(F)(F)F)c2)oc2c(-c3cccc(C(=O)NCCO)c3)cccc12`: the Emax in [1] amounted to 71.5%. For the same compound, the EC50 in [2] was 0.0813 µM.
In the same order, the values of `O=C(NCCO)c1cccc(-c2cccc3c2CC(Cc2cccc(C(F)(F)F)c2)O3)c1` (racemic) are 45.9% and 0.646 µM.
In the same order, the values of `NC(=O)CNC(=O)c1cccc(-c2cccc3cc(Cc4cccc(C(F)(F)F)c4)sc23)c1` are 102% and 0.055 µM.
In the same order, the values of `O=C(NCCO)c1cccc(-c2cccc3cn(Cc4cccc(C(F)(F)F)c4)nc23)c1` are 69.7% and 0.0646 µM.
In the case of `NC(=O)CNC(=O)c1cccc(-c2ccc(F)c3cc(Cc4cccc(C(F)(F)F)c4)sc23)c1`, the Emax in data set [1] was 107%. Moreover, the EC50 in data set [2] is 0.0832 µM.
For `Cc1c(Cc2cccc(C(F)(F)F)c2)oc2cccc(-c3cccc(C(=O)NCCO)c3)c12`, in [19], the Activity stood at 20%. For the same compound, the EC50 in [2] was greater than 10 µM.
In the same order, the values of `COc1ccc(-c2ccnc(NCCc3ccc(OC)c(OC)c3)n2)cc1` are 33% and greater than 10 µM.
For `O=C(NCCO)c1cccc(-c2cccc3nn(Cc4cccc(C(F)(F)F)c4)cc23)c1`, in data set [1], the Emax was found to be 79.1%. Moreover, the EC50 in data set [2] was 0.0389 µM.
